From ChEMBL document CHEMBL2146464, “Structure-activity relationship study of nitrosopyrimidines acting as antifungal agents” (Bioorg Med Chem, 2012)
In brackets after ≈: the same amount, converted by molar mass. Activity calls are given as the source filed them. The calls are words filed in the database; no cut-off is given here.

Tests used:
Candida tropicalis [1] = test: Antifungal activity against Candida tropicalis assessed as growth inhibition at 15.6 ug/mL by microplate reader analysis; assay type: functional; settings: read-out: GI
Candida tropicalis [2] = test: Antifungal activity against Candida tropicalis assessed as growth inhibition at 31.25 ug/mL by microplate reader analysis; assay type: functional; settings: read-out: GI
Candida tropicalis [3] = test: Antifungal activity against Candida tropicalis after 48 hrs by NCCLS broth microdilution method; assay type: functional; settings: read-out: MIC100
Procedure, shortened: (§1)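 Yeast MIC by NCCLS M27-A3 broth microdilution in RPMI-1640 buffered to pH 7.0 with MOPS. Twofold dilutions of 250–0.98 µg/mL, final DMSO ≤1%. Inoculum 1–5 × 10³ CFU/mL. Incubated at 30 °C in a moist dark chamber. Read visually at 48 h. MIC100 is the lowest concentration with no visible growth versus drug-free control.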

Cryptococcus neoformans [4] = test: Antifungal activity against Cryptococcus neoformans ATCC 32264 assessed as growth inhibition at 125 ug/mL after 48 hrs by microplate reader analysis; assay type: functional; settings: ATCC 32264, 48 h, read-out: GI
Procedure, shortened: (§2)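 Microplate growth-inhibition assay in RPMI-1640, compound at final 250–0.98 µg/mL (DMSO ≤1%). Inoculum 1–5 × 10³ CFU/mL. Sterility and DMSO growth controls included. Percent inhibition is computed from blank-corrected OD relative to the growth control, tested in duplicate.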

Cryptococcus neoformans [5] = test: Fungicidal activity against Cryptococcus neoformans ATCC 32264 at 0.98 to 250 ug/mL after 48 hrs by agar plate dilution method; assay type: functional, organism-based
Procedure, shortened: (§3)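 MFC: after the microdilution MIC, material from each clear well was plated onto RPMI-1640 agar buffered with MOPS. Plates incubated at 30 °C and read after 48 h. MFC is the lowest concentration giving total inhibition of visible growth.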

Candida albicans [6] = test: Antifungal activity against Candida albicans ATCC 10231 assessed as growth inhibition at 125 ug/mL after 24 hrs by microplate reader analysis; assay type: functional; settings: ATCC 10231, 24 h, read-out: GI
Procedure, shortened: (§4)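 96-well RPMI-1640 wells with compound at final 250–0.98 µg/mL (DMSO ≤1%). Inoculum 100 µL, 1–5 × 10³ CFU/mL, 200 µL final. Each well includes growth (DMSO, no compound) and sterility controls. % inhibition = 100 − (CTW−SCW)/(GCW−SCW) × 100, run in duplicate.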

Nannizzia gypsea = test: Antifungal activity against Microsporum gypseum CCC 115 at 0.98 to 250 ug/mL by NCCLS broth microdilution method; assay type: functional, organism-based
Procedure, shortened: (§5)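 MIC by broth microdilution per NCCLS M27-A3/M38-A2 in RPMI-1640 buffered to pH 7.0 with MOPS. Twofold dilutions from 250–0.98 µg/mL, final DMSO ≤1%. Inoculum 1–5 × 10³ CFU/mL. Incubated in a moist dark chamber, 30 °C for Aspergillus and 28–30 °C for dermatophytes. Read visually when control growth allowed. Endpoint is the lowest concentration giving total inhibition of visible growth (MIC100).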

Candida tropicalis [7] = test: Antifungal activity against Candida tropicalis assessed as growth inhibition at 125 ug/mL by microplate reader analysis; assay type: functional; settings: read-out: GI
Cryptococcus neoformans [8] = test: Antifungal activity against Cryptococcus neoformans ATCC 32264 after 48 hrs by microplate reader analysis; assay type: functional; settings: ATCC 32264, 48 h; procedure, shortened: as §2
Candida tropicalis [9] = test: Antifungal activity against Candida tropicalis by microplate reader analysis; assay type: functional
Candida tropicalis [10] = test: Antifungal activity against Candida tropicalis assessed as growth inhibition at 7.8 ug/mL by microplate reader analysis; assay type: functional; settings: read-out: GI
Trichophyton rubrum = test: Antifungal activity against Trichophyton rubrum CCC 110 at 0.98 to 250 ug/mL by NCCLS broth microdilution method; assay type: functional, organism-based; procedure, shortened: as §5
Candida albicans [11] = test: Antifungal activity against Candida albicans ATCC 10231 after 48 hrs by NCCLS broth microdilution method; assay type: functional; settings: ATCC 10231, 48 h, read-out: MIC100; procedure, shortened: as §1
Aspergillus fumigatus = test: Antifungal activity against Aspergillus fumigatus ATCC 26934 at 0.98 to 250 ug/mL by NCCLS broth microdilution method; assay type: functional, organism-based; procedure, shortened: as §5
Candida albicans [12] = test: Antifungal activity against Candida albicans ATCC 10231 assessed as growth inhibition at 250 ug/mL after 24 hrs by microplate reader analysis; assay type: functional; settings: ATCC 10231, 24 h, read-out: GI; procedure, shortened: as §4
[13] = tested on: Trichophyton mentagrophytes; test: Antifungal activity against Trichophyton mentagrophytes ATCC 9972 at 0.98 to 250 ug/mL by NCCLS broth microdilution method; assay type: functional, organism-based; procedure, shortened: as §5
Cryptococcus neoformans [14] = test: Antifungal activity against Cryptococcus neoformans ATCC 32264 assessed as growth inhibition at 31.25 ug/mL after 48 hrs by microplate reader analysis; assay type: functional; settings: ATCC 32264, 48 h, read-out: GI; procedure, shortened: as §2
Aspergillus niger = test: Antifungal activity against Aspergillus niger ATCC 9029 at 0.98 to 250 ug/mL by NCCLS broth microdilution method; assay type: functional, organism-based; procedure, shortened: as §5
Cryptococcus neoformans [15] = test: Antifungal activity against Cryptococcus neoformans ATCC 32264 after 48 hrs by NCCLS broth microdilution method; assay type: functional; settings: ATCC 32264, 48 h, read-out: MIC100; procedure, shortened: as §1
Cryptococcus neoformans [16] = test: Antifungal activity against Cryptococcus neoformans ATCC 32264 assessed as growth inhibition at 250 ug/mL after 48 hrs by microplate reader analysis; assay type: functional; settings: ATCC 32264, 48 h, read-out: GI; procedure, shortened: as §2
Candida tropicalis [17] = test: Fungicidal activity against Candida tropicalis at 0.98 to 250 ug/mL after 48 hrs by agar plate dilution method; assay type: functional, organism-based; procedure, shortened: as §3
Candida albicans [18] = test: Antifungal activity against Candida albicans ATCC 10231 assessed as growth inhibition at 62.5 ug/mL after 24 hrs by microplate reader analysis; assay type: functional; settings: ATCC 10231, 24 h, read-out: GI; procedure, shortened: as §4
Candida albicans [19] = test: Antifungal activity against Candida albicans ATCC 10231 assessed as growth inhibition at 7.8 ug/mL after 24 hrs by microplate reader analysis; assay type: functional; settings: ATCC 10231, 24 h, read-out: GI; procedure, shortened: as §4
Cryptococcus neoformans [20] = test: Antifungal activity against Cryptococcus neoformans ATCC 32264 assessed as growth inhibition at 62.5 ug/mL after 48 hrs by microplate reader analysis; assay type: functional; settings: ATCC 32264, 48 h, read-out: GI; procedure, shortened: as §2
Candida albicans [21] = test: Antifungal activity against Candida albicans ATCC 10231 assessed as growth inhibition at 31.25 ug/mL after 24 hrs by microplate reader analysis; assay type: functional; settings: ATCC 10231, 24 h, read-out: GI; procedure, shortened: as §4
Candida tropicalis [22] = test: Antifungal activity against Candida tropicalis assessed as growth inhibition at 250 ug/mL by microplate reader analysis; assay type: functional; settings: read-out: GI
Candida albicans [23] = test: Antifungal activity against Candida albicans ATCC 10231 after 24 hrs by microplate reader analysis; assay type: functional; settings: ATCC 10231, 24 h; procedure, shortened: as §4
Aspergillus flavus = test: Antifungal activity against Aspergillus flavus ATCC 9170 at 0.98 to 250 ug/mL by NCCLS broth microdilution method; assay type: functional, organism-based; procedure, shortened: as §5
Candida albicans [24] = test: Antifungal activity against Candida albicans ATCC 10231 assessed as growth inhibition at 15.6 ug/mL after 24 hrs by microplate reader analysis; assay type: functional; settings: ATCC 10231, 24 h, read-out: GI; procedure, shortened: as §4
Candida albicans [25] = test: Fungicidal activity against Candida albicans ATCC 10231 at 0.98 to 250 ug/mL after 48 hrs by agar plate dilution method; assay type: functional, organism-based; procedure, shortened: as §3
Candida tropicalis [26] = test: Antifungal activity against Candida tropicalis assessed as growth inhibition at 62.5 ug/mL by microplate reader analysis; assay type: functional; settings: read-out: GI
Cryptococcus neoformans [27] = test: Antifungal activity against Cryptococcus neoformans ATCC 32264 assessed as growth inhibition at 3.9 ug/mL after 48 hrs by microplate reader analysis; assay type: functional; settings: ATCC 32264, 48 h, read-out: GI; procedure, shortened: as §2
[28] = Acute toxicity in bony fish assessed as mortality at 3 ug/mL after 96 hrs; settings: actinopterygii; read-out: Activity
Procedure, shortened: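 Guppy (Poecilia reticulata) acute static exposure: 10 fish per concentration in 2 L wide-mouthed jars holding the test solution. Compounds were added from […] to give the final concentrations. Dead fish were counted and removed every 24 h, with general condition noted; percentage mortality was scored at 96 h. Two experiments, each in triplicate.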

Cryptococcus neoformans [29] = test: Antifungal activity against Cryptococcus neoformans ATCC 32264 assessed as growth inhibition at 15.6 ug/mL after 48 hrs by microplate reader analysis; assay type: functional; settings: ATCC 32264, 48 h, read-out: GI; procedure, shortened: as §2
Candida tropicalis [30] = test: Antifungal activity against Candida tropicalis assessed as growth inhibition at 3.9 ug/mL by microplate reader analysis; assay type: functional; settings: read-out: GI
Candida albicans [31] = test: Antifungal activity against Candida albicans ATCC 10231 assessed as growth inhibition at 3.9 ug/mL after 24 hrs by microplate reader analysis; assay type: functional; settings: ATCC 10231, 24 h, read-out: GI; procedure, shortened: as §4
Cryptococcus neoformans [32] = test: Antifungal activity against Cryptococcus neoformans ATCC 32264 assessed as growth inhibition at 7.8 ug/mL after 48 hrs by microplate reader analysis; assay type: functional; settings: ATCC 32264, 48 h, read-out: GI; procedure, shortened: as §2

COc1nc(N)nc2c1ncn2C12CC3CC(CC(C3)C1)C2
inhibition of growth at 15.6 µg/mL (Candida tropicalis [1]): 41.5% | inhibition of growth at 31.25 µg/mL (Candida tropicalis [2]): 47.3% | MIC (Candida tropicalis [3]): 250 mg/L (≈ 835 µM) | inhibition of growth at 125 µg/mL (Cryptococcus neoformans [4]): 88% | Activity (Cryptococcus neoformans [5]): inactive | inhibition of growth at 125 µg/mL (Candida albicans [6]): 86.8% | Activity (Nannizzia gypsea): inactive | inhibition of growth at 125 µg/mL (Candida tropicalis [7]): 81.2% | MIC50 (Cryptococcus neoformans [8]): 31.2 mg/L (≈ 104 µM) | MIC50 (Candida tropicalis [9]): 62.5 mg/L (≈ 209 µM) | inhibition of growth at 7.8 µg/mL (Candida tropicalis [10]): 34.5% | Activity (Trichophyton rubrum): inactive | MIC (Candida albicans [11]): 250 mg/L (≈ 835 µM) | Activity (Aspergillus fumigatus): inactive | inhibition of growth at 250 µg/mL (Candida albicans [12]): 100% | Activity [13]: inactive | inhibition of growth at 31.25 µg/mL (Cryptococcus neoformans [14]): 56.9% | Activity (Aspergillus niger): inactive | MIC (Cryptococcus neoformans [15]): 250 mg/L (≈ 835 µM) | inhibition of growth at 250 µg/mL (Cryptococcus neoformans [16]): 100% | Activity (Candida tropicalis [17]): inactive | inhibition of growth at 62.5 µg/mL (Candida albicans [18]): 43.4% | inhibition of growth at 7.8 µg/mL (Candida albicans [19]): 23.2% | inhibition of growth at 62.5 µg/mL (Cryptococcus neoformans [20]): 51.1% | inhibition of growth at 31.25 µg/mL (Candida albicans [21]): 38.9% | inhibition of growth at 250 µg/mL (Candida tropicalis [22]): 100% | MIC50 (Candida albicans [23]): 62.5 mg/L (≈ 209 µM) | Activity (Aspergillus flavus): inactive | inhibition of growth at 15.6 µg/mL (Candida albicans [24]): 34.3% | Activity (Candida albicans [25]): inactive | inhibition of growth at 62.5 µg/mL (Candida tropicalis [26]): 53.3% | inhibition of growth at 3.9 µg/mL (Cryptococcus neoformans [27]): 0% | mortality at 96 h, 3 ug/mL [28]: 0% | inhibition of growth at 15.6 µg/mL (Cryptococcus neoformans [29]): 39.2% | inhibition of growth at 3.9 µg/mL (Candida tropicalis [30]): 36.4% | inhibition of growth at 3.9 µg/mL (Candida albicans [31]): 29.3% | inhibition of growth at 7.8 µg/mL (Cryptococcus neoformans [32]): 9.5%
